Consider eleven compounds from ChEMBL document CHEMBL3616457, “Synthesis and biological evaluation of new symmetric curcumin derivatives” (Bioorg Med Chem Lett, 2015).

≈ marks a conversion by molar mass, not a printed value. Calls of active or inactive are those of the source. The rule behind the calls is not given here.

For orientation: IC50 means the concentration at which inhibition is half-maximal.

The nature of series [1]: Antioxidant activity assessed as DPPH radical scavenging activity. The format is physicochemical. An outline of the steps: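 DPPH stock 0.1 mmol in DMSO. 1 mL sample diluted with 2 mL DMSO, mixed with 2 mL DPPH stock, absorbance at 517 nm. Tested at 10–50 μg/mL. % inhibition = [(blank−test)/blank]×100, IC50 derived from the concentration series. Run twice.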
Series [2] has as its system A549. The series is described as follows: Cytotoxicity against human A549 cells at 1 to 500 ug/ml incubated for 24 hrs by MTT assay. The format is functional, cell-based. An outline of the steps:
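A549 lung cancer cells grown in MEM with 10% FBS, penicillin and streptomycin, at 37 °C under 5% CO2. Compounds made up at 2 mg/mL in DMSO, filter-sterilized, diluted in medium to 1, 10, 50, 100 and 500 μg/mL. Exposure 24 h, 0.1% DMSO control. MTT (5 mg/mL stock) added for 4 h, formazan dissolved in DMSO, read at 545 nm. Triplicate.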

A short description of series [3]: Antioxidant activity assessed as H2O2 scavenging activity. The series is classed as physicochemical. An outline of the steps:
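H2O2 prepared at 2.0 mM in 0.2 M phosphate buffer pH 7.4. Compounds at 10–50 μg/mL added to 0.6 mL of this solution and made up to 4 mL with buffer. H2O2 absorbance read at 230 nm against a buffer blank. % inhibition = [(blank−test)/blank]×100, IC50 derived from the concentration series.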

A short description of series [4]: Anti-inflammatory activity assessed as inhibition of bovine serum albumin denaturation at 10 to 500 ug/ml incubated for 15 mins at 37 degC. The series is classed as functional. An outline of the steps: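 Compounds dissolved in minimal DMF, diluted in 0.2 M phosphate buffer pH 7.4 (final DMF <2.5%). 4 mL test solution mixed with 1 mL of 1 mM albumin and held 15 min at 37 °C, then heated 15 min at 70 °C to denature. After cooling, turbidity read at 660 nm. % inhibition calculated against a no-drug control.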

With `COc1cc(/C=C/C(=O)/C=C(O)/C=C/c2ccc(OCC(=O)Nc3ccc(Cl)cc3)c(OC)c2)ccc1OCC(=O)Nc1ccc(Cl)cc1`, the values for the IC50 in series [1] and in series [3] were 12.92 µg/mL (≈ 18.4 µM) and 65.4 µg/mL (≈ 93 µM), respectively. The outcome in series [2] was Active.

Regarding `COc1cc(/C=C/C(=O)/C=C(O)/C=C/c2ccc(OCC(=O)Nc3ccc(C)cc3)c(OC)c2)ccc1OCC(=O)Nc1ccc(C)cc1`, the IC50 amounted to 22.85 µg/mL (≈ 34.5 µM) in series [1] and 61.98 µg/mL (≈ 93.5 µM) in series [3]. The outcome in series [2] was Active. Further, the inhibition result in series [4] is “Active”.

Take `COc1cc(/C=C/C(=O)/C=C(O)/C=C/c2ccc(OCC(=O)NC3CCCCC3)c(OC)c2)ccc1OCC(=O)NC1CCCCC1`: the IC50 stood at 16 µg/mL (≈ 24.7 µM) in series [1] and 26.14 µg/mL (≈ 40.4 µM) in series [3]. In series [2], the outcome was Active. Moreover, the inhibition result in series [4] was “Active”.

As to `COc1cc(/C=C/C(=O)/C=C(O)/C=C/c2ccc(OCC(=O)N(C)c3ccccc3)c(OC)c2)ccc1OCC(=O)N(C)c1ccccc1`, the figures for the IC50 in series [1] and in series [3] were 12.05 µg/mL (≈ 18.2 µM) and 63.21 µg/mL (≈ 95.4 µM), respectively. Besides, the result in series [2] was Active. Besides, the inhibition entry in series [4] was “Active”.

In the case of `COc1cc(/C=C/C(=O)/C=C(O)/C=C/c2ccc(OCC(=O)Nc3ccc(F)cc3)c(OC)c2)ccc1OCC(=O)Nc1ccc(F)cc1`, the figures for the IC50 in series [1] and in series [3] were 24.26 µg/mL (≈ 36.2 µM) and 70.51 µg/mL (≈ 105 µM), respectively. Also, the outcome in series [2] was Active. The inhibition entry in series [4] is “Active”.

For `COc1cc(/C=C/C(=O)CC(=O)/C=C/c2ccc(O)c(OC)c2)ccc1O` [CURCUMIN], the IC50 amounted to 14.83 µg/mL (≈ 40.3 µM) in series [1] and 34.71 µg/mL (≈ 94.2 µM) in series [3]. Further, the result in series [2] was Active. Also, the inhibition entry in series [4] was “Active”.

Regarding `COc1cc(/C=C/C(=O)/C=C(O)/C=C/c2ccc(OCC(=O)Nc3cccc4ccccc34)c(OC)c2)ccc1OCC(=O)Nc1cccc2ccccc12`, the results for the IC50 in series [1] and in series [3] were 12.65 µg/mL (≈ 17.2 µM) and 41.4 µg/mL (≈ 56.3 µM), respectively. For the same compound, the outcome in series [2] was Active.

Turning to `O=C1O[C@H]([C@@H](O)CO)C(O)=C1O` [ASCORBIC ACID], the concentration for half-maximal inhibition (IC50) in series [1] was 32.74 µg/mL (≈ 186 µM); in series [3], 67.54 µg/mL (≈ 383 µM).

Regarding `COc1cc(/C=C/C(=O)/C=C(O)/C=C/c2ccc(OCC(=O)Nc3ccccc3)c(OC)c2)ccc1OCC(=O)Nc1ccccc1`, the values for the concentration for half-maximal inhibition (IC50) in series [1] and in series [3] were 23.77 µg/mL (≈ 37.5 µM) and 63.7 µg/mL (≈ 100 µM), respectively. Further, in series [2], the outcome was Active. Further, in series [4], the inhibition result is “Active”.

`O=C(O)Cc1ccccc1Nc1c(Cl)cccc1Cl`: the inhibition entry in series [4] was “Active”.

For `CCN(CC)C(=O)COc1ccc(/C=C/C(=O)/C=C(O)/C=C/c2ccc(OCC(=O)N(CC)CC)c(OC)c2)cc1OC`, the IC50 is 19.68 µg/mL (≈ 33.1 µM) in series [1] and 68.16 µg/mL (≈ 115 µM) in series [3]. In series [2], the result was Active. In addition, the inhibition result in series [4] is “Active”.
